According to ChEMBL document CHEMBL3616420, “Nitrogenated honokiol derivatives allosterically modulate GABAA receptors and act as strong partial agonists” (Bioorg Med Chem, 2015):
pEC50: −log10 of the molar value. The source made the active and inactive calls. The calls are words filed in the database; no cut-off is given here.

What was measured:
Format in all cases: cell-based
[1] = molecular target: T1, GABA-A receptor; alpha-1/beta-2/gamma-2 (Homo sapiens) (UniProt P14867+P47870+P18507); experiment: Partial agonist activity at GABAAalpha1beta2gamma2s receptor (unknown origin) expressed in Xenopus laevis oocytes assessed as induction of chloride current by two-microelectrode voltage-clamp method relative to GABA
Procedure, shortened: (§1)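 Stage V–VI Xenopus laevis oocytes, defolliculated with 2 mg/mL collagenase, were injected with subunit cRNAs (approx. 300–3000 pg/nL/subunit) and stored at +18 °C in modified ND96 (pH 7.4). Chloride currents were recorded by two-microelectrode voltage clamp at +21 °C, holding potential −70 mV. Washout was 1.5 min at low compound concentrations and 30 min at high ones. Curves were fitted to a Hill equation. Values are mean ± SE from at least 3 oocytes and 2 batches.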

[2] = molecular target: T1, GABA-A receptor; alpha-1/beta-2/gamma-2 (Homo sapiens); experiment: Allosteric modulation of GABAAalpha1beta2gamma2s receptor (unknown origin) expressed in Xenopus laevis oocytes assessed as potentiation of GABA-induced chloride current at 100 uM by two-microelectrode voltage-clamp method
Procedure, shortened: (§2)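 Stage V–VI Xenopus oocytes were injected with 10–50 nL of DEPC-treated water carrying each GABAA subunit cRNA at about 300–3000 pg/nL/subunit. Oocytes were kept at +18 °C in modified ND96 (pH 7.4). Chloride currents were recorded by two-microelectrode voltage clamp at +21 °C, holding at −70 mV. Washout was lengthened at high drug concentrations. Values are mean SE from ≥3 oocytes and ≥2 batches.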

[3] = molecular target: T1, GABA-A receptor; alpha-1/beta-2/gamma-2 (Homo sapiens); experiment: Partial agonist activity at GABAAalpha1beta2gamma2s receptor (unknown origin) expressed in Xenopus laevis oocytes assessed as potentiation of GABA-induced chloride current at 100 uM by two-microelectrode voltage-clamp method; procedure, shortened: as §2
[4] = molecular target: T2, GABA-A receptor; alpha-1/beta-2/gamma-2 (Homo sapiens, UniProt P14867+P18507+P47870); experiment: Allosteric modulation of GABAAalpha1beta2gamma2s receptor (unknown origin) expressed in Xenopus laevis oocytes assessed as potentiation of GABA-induced chloride current by two-microelectrode voltage-clamp method; procedure, shortened: as §1
T2 sequence (P14867 whole entry): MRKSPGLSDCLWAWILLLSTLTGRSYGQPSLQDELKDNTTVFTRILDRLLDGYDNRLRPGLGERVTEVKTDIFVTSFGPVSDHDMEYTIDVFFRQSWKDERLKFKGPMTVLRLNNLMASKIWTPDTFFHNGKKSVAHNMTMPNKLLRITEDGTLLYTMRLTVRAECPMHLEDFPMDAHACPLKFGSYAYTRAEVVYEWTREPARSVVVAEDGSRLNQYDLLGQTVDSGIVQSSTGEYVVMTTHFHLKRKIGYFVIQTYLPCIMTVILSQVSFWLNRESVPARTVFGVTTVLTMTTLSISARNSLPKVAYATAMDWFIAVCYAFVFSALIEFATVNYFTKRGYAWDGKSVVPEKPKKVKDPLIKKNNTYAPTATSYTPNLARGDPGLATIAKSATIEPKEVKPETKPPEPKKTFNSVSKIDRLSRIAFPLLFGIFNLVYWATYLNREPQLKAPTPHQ
T2 sequence (P47870 whole entry): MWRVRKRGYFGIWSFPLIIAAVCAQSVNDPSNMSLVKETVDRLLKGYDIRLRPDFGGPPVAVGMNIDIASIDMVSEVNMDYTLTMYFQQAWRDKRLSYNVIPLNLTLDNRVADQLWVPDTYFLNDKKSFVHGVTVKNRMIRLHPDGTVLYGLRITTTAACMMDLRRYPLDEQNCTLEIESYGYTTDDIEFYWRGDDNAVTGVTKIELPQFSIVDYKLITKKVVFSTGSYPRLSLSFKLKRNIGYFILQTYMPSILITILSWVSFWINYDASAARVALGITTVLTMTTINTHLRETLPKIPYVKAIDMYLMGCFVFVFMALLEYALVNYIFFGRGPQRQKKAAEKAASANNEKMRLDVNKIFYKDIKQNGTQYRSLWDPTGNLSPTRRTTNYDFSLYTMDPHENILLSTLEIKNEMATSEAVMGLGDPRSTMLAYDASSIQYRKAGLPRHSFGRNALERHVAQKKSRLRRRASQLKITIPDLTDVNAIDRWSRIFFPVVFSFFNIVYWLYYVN
T2 sequence (P18507 whole entry): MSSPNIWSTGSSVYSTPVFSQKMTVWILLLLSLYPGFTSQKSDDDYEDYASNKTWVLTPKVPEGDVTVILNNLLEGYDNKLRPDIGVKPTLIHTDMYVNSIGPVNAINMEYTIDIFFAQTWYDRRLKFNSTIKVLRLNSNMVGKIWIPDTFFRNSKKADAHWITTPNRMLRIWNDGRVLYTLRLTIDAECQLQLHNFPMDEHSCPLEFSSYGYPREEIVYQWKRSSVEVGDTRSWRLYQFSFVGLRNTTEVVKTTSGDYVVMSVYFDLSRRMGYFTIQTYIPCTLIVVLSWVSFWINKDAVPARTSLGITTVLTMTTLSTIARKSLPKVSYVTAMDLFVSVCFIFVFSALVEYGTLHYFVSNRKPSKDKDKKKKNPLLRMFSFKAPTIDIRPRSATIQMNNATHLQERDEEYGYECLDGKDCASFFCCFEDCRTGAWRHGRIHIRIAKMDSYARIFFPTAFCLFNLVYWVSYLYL

[5] = molecular target: T2, GABA-A receptor; alpha-1/beta-2/gamma-2; experiment: Partial agonist activity at GABAAalpha1beta2gamma2s receptor (unknown origin) expressed in Xenopus laevis oocytes assessed as induction of chloride current by two-microelectrode voltage-clamp method
[6] = molecular target: T1, GABA-A receptor; alpha-1/beta-2/gamma-2 (Homo sapiens); experiment: Allosteric modulation of GABAAalpha1beta2gamma2s receptor (unknown origin) expressed in Xenopus laevis oocytes assessed as potentiation of GABA-induced chloride current by two-microelectrode voltage-clamp method relative to GABA; procedure, shortened: as §1

SMILES	Emax [1] [%]	Activity [2]	Activity [3]	pEC50 [4]	pEC50 [5]	Emax [6] [%]	Activity [1]
CCCc1cc(NC(C)=O)c(O)c(-c2ccc(OCC)c(CCC)c2)c1	32	Active	Active	5.74	5.16	123	
CCCc1ccc(OC)c(-c2cc(CCC)c(O)c(NC(C)=O)c2)c1				4.61		42.5	inactive
CCCc1cc(N)c(O)c(-c2ccc(OCC)c(CCC)c2)c1	29	Active	Active	4.84	4.48	93.7	
C=CCc1cc(NC(C)=O)c(O)c(-c2ccc(OC)c(CC=C)c2)c1	63			5.28	4.17	142	
CCCc1ccc(OC)c(-c2cc(N)c(O)c(CCC)c2)c1	52	Active	Active	4.80	4.21	108	
C=CCc1ccc(OCC)c(-c2cc(N)c(O)c(CC=C)c2)c1				4.67		91	inactive
C=CCc1ccc(O)c(-c2ccc(O)c(CC=C)c2)c1 [HONOKIOL]	78				4.12		
CCCc1ccc(OCC)c(-c2cc(N)c(O)c(CCC)c2)c1				4.69		118	inactive
C=CCc1ccc(OC)c(-c2cc(N)c(O)c(CC=C)c2)c1	59	Active	Active	4.32	3.84	72	
